Assay results reported in ChEMBL document CHEMBL1156084, “Synthesis and structure-activity relationships of pyrazolodiazepine derivatives as human P2X7 receptor antagonists” (Bioorg Med Chem Lett, 2009).

How the values were obtained:
Assay type in all cases: functional, cell-based
[1] = target: T1, P2X purinoceptor 7 (Homo sapiens) (UniProt Q99572); test: Antagonist activity at human P2X7 receptor expressed in HEK293 cells assessed as inhibition of BzATP-induced fluorescent ethidium accumulation; settings: concentration not given here
T1 sequence (whole entry): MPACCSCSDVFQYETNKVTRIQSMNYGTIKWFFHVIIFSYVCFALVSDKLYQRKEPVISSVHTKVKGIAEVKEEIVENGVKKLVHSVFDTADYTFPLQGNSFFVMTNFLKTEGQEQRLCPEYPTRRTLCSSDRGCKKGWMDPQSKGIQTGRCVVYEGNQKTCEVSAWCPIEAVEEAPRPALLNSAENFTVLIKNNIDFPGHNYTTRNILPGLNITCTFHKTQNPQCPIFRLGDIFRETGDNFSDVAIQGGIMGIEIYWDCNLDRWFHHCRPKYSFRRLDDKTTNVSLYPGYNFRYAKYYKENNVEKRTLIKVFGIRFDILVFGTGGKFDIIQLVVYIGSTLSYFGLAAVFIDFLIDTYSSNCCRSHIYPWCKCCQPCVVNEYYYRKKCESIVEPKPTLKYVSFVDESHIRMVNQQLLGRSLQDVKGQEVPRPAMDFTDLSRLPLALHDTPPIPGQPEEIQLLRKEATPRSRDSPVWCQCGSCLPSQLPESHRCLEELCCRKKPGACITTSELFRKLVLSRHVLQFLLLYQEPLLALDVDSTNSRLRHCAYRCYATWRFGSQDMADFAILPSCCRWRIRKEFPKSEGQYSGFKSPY
In short: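 Adherent HEK293 cells stably transfected with human P2X7 cDNA, resuspended at 2.5×10^6 cells/mL in HEPES buffer (mM: ethidium bromide 0.1, EDTA 1, glucose 5, HEPES 20, KCl 140; pH 7.4). Cells added to compound wells, then BzATP, and incubated 120 min at 37 °C. Ethidium uptake read by fluorescence (ex 530/20, em 590/20). IC50 is the mean from dose–response curves of at least three experiments.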

P2X purinoceptor 7 = target: T2, P2X purinoceptor 7 (Homo sapiens, UniProt Q99572); test: Antagonist activity at human P2X7 receptor expressed in HEK293 cells assessed as inhibition of BzATP-induced fluorescent ethidium accumulation […]
T2 sequence (Q99572 whole entry): T1 sequence (whole entry)
In short: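 Human P2X7-expressing HEK293 cells at 2.5×10^6 cells/mL in pH 7.4 HEPES/KCl/EDTA/glucose buffer containing 0.1 mM ethidium bromide. Compound tested at 10 μM, then BzATP added, and cells held 120 min at 37 °C. Ethidium accumulation measured by fluorescence (ex 530/20, em 590/20) and expressed as % inhibition, mean ± SD of three repeats.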

[2] = target: T1, P2X purinoceptor 7 (Homo sapiens); test: Antagonist activity at P2X7 receptor in IFN-gamma/LPS-differentiated human THP1 cells assessed as inhibition of BzATP-induced IL1-beta release at 10 uM treated 30 mins prior to BzATP addition by ELISA; settings: THP-1
In short: (§1)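 THP-1 cells differentiated and primed 3 h with 25 ng/mL LPS plus 10 ng/ml IFNγ. Compound added 30 min before stimulation with 1 mM BzATP for 30 min. Supernatants cleared by centrifugation (1000 rpm, 5 min), and mature human IL-1β quantified by ELISA.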

[3] = target: T1, P2X purinoceptor 7 (Homo sapiens); test: Antagonist activity at P2X7 receptor in IFN-gamma/LPS-differentiated human THP1 cells assessed as inhibition of BzATP-induced IL1-beta release treated 30 mins prior to BzATP addition by ELISA; settings: THP-1; in short: as §1

Row | Compound | inhibition [1] | IC50 (P2X purinoceptor 7) | inhibition [2] | Activity [3]
1 | Cn1cc(CN2CCC(CCn3cc4c(n3)C(=O)N[C@@H](Cc3ccccc3)CN4C(=O)C3CC3)CC2)c2ccccc21 | 39% |  |  | 
2 | Cc1cccc(CN2C[C@H](COC(=O)c3cn(C)c4ccccc34)NC(=O)c3nn(CCc4ccccc4)cc32)c1 | 46% |  |  | 
3 | Cn1cc(CN2C[C@H](COC(=O)c3cccc4cnccc34)NC(=O)c3nn(CCc4ccccc4)cc32)c2ccccc21 | 33% |  |  | 
4 | Cc1cc(O)ccc1CN1C[C@@H](COC(=O)c2cn(C)c3ccccc23)NC(=O)c2nn(CCc3ccccc3)cc21 | 30% |  |  | 
5 | Cc1ccc(CN2C[C@H](COC(=O)c3cn(C)c4ccccc34)NC(=O)c3nn(CCc4ccccc4)cc32)cc1 | 87% | 520 nM | 38% | 
6 | Cn1cc(C(=O)OC[C@H]2CN(Cc3ccc([N+](=O)[O-])cc3)c3cn(CCc4ccccc4)nc3C(=O)N2)c2ccccc21 | 65% | 1420 nM | 41% | 
7 | Cc1ccc(CN2C[C@H](COC(=O)c3cccc4cnccc34)NC(=O)c3nn(CCc4ccccc4)cc32)cc1 | 69% | 1180 nM | 48% | 
8 | O=C1N[C@@H](COC(=O)c2cccc3cnccc23)CNc2cn(CCc3ccccc3)nc21 | 71% | 790 nM | 44% | 
9 | CN([C@@H](Cc1ccc(OS(=O)(=O)c2cccc3cnccc23)cc1)C(=O)N1CCN(c2ccccc2)CC1)S(=O)(=O)c1cccc2cnccc12 |  | 110 nM | 103% | 
10 | O=C1N[C@@H](COC(=O)c2cccc3cnccc23)CN(Cc2ccccc2)c2cn(CCc3ccccc3)nc21 | 68% | 1450 nM | 42% | 
11 | O=C1N[C@@H](Cc2ccccc2)CN(C(=O)C2CC2)c2cn(CCC3CCN(Cc4cccc5ncccc45)CC3)nc21 | 24% |  |  | 
12 | Cn1cc(CN2C[C@H](COC(=O)c3cn(C)c4ccccc34)NC(=O)c3nn(CCc4ccccc4)cc32)c2ccccc21 | 68% | 1070 nM | 65% | 
13 | O=C1N[C@@H](Cc2ccccc2)CN(C(=O)C2CC2)c2cn(CCC3CCNCC3)nc21 | 13% |  |  | 
14 | O=C1N[C@@H](Cc2ccccc2)CN(C(=O)C2CC2)c2cn(CCC3CCN(Cc4cccc5cnccc45)CC3)nc21 | 27% |  |  | 
15 | Cc1cccc(CN2C[C@H](COC(=O)c3cccc4cnccc34)NC(=O)c3nn(CCc4ccccc4)cc32)c1 | 42% |  |  | 
16 | Cn1cc(C(=O)OC[C@H]2CN(Cc3ccc(F)cc3)c3cn(CCc4ccccc4)nc3C(=O)N2)c2ccccc21 | 39% |  |  | 
17 | Cn1cc(C(=O)OCC2CN(Cc3cccc4ccccc34)c3cn(CCc4ccccc4)nc3C(=O)N2)c2ccccc21 (single isomer, unassigned) | 48% |  |  | 
18 | O=C1N[C@@H](COC(=O)c2cccc3cnccc23)CN(Cc2ccc(F)cc2)c2cn(CCc3ccccc3)nc21 | 75% | 1280 nM | 65% | 
19 | Cn1cc(C(=O)OC[C@H]2CN(Cc3cccc(F)c3)c3cn(CCc4ccccc4)nc3C(=O)N2)c2ccccc21 | 45% |  |  | 
20 | CC(C)(C)OC(=O)N1CCC(CCn2cc3c(n2)C(=O)N[C@H](Cc2ccccc2)CN3C(=O)C2CC2)CC1 | 70% | 4310 nM |  | 
21 | Cc1cc(CN2C[C@H](COC(=O)c3cccc4cnccc34)NC(=O)c3nn(CCc4ccccc4)cc32)ccc1O | 84% | 740 nM | 51% | 
22 | Cn1cc(C(=O)OC[C@H]2CN(Cc3ccc(Br)cc3)c3cn(CCc4ccccc4)nc3C(=O)N2)c2ccccc21 | 88% | 850 nM | 50% | 

The remaining lines, values ahead:

Row | inhibition [1] | IC50 (P2X purinoceptor 7) | inhibition [2] | Activity [3] | Compound
23 | 38% |  |  |  | O=C1N[C@@H](COC(=O)c2cccc3cnccc23)CN(Cc2ccc(Br)cc2)c2cn(CCc3ccccc3)nc21
24 | 33% |  |  |  | O=C(OC[C@H]1CNc2cn(CCc3ccccc3)nc2C(=O)N1)c1ccccc1
25 | 46% |  |  |  | O=C1N[C@@H](COC(=O)c2cccc3ccccc23)CNc2cn(CCc3ccccc3)nc21
26 | 88% | 180 nM | 37% |  | Cc1cc(O)ccc1CN1C[C@H](COC(=O)c2cn(C)c3ccccc23)NC(=O)c2nn(CCc3ccccc3)cc21
27 | 61% | 13000 nM |  |  | CC(C)(C)OC(=O)N1CCC(CCn2cc3c(n2)C(=O)N[C@@H](Cc2ccccc2)CN3C(=O)C2CC2)CC1
28 | 44% |  |  |  | O=C1N[C@@H](COC(=O)c2cccc3ccccc23)CN(Cc2ccccc2)c2cn(CCc3ccccc3)nc21
29 | 43% |  |  |  | Cn1cc(C(=O)OC[C@H]2CNc3cn(CCc4ccccc4)nc3C(=O)N2)c2ccccc21
30 | 94% | 310 nM | 105% | Dose-dependent effect | Cn1cc(C(=O)OC[C@H]2CN(Cc3ccccc3)c3cn(CCc4ccccc4)nc3C(=O)N2)c2ccccc21
31 | 29% |  |  |  | COc1ccc(CN2C[C@H](COC(=O)c3cn(C)c4ccccc34)NC(=O)c3nn(CCc4ccccc4)cc32)cc1
32 | 94% | 250 nM | 55% |  | Cn1cc(C(=O)OC[C@H]2CN(Cc3ccc(Cl)cc3)c3cn(CCc4ccccc4)nc3C(=O)N2)c2ccccc21
